This is a sample that favours compounds with a hit; in the whole collection about 8.2% have one here.
SF-1 act: SF-1 (human) activation; Q13285; activation, % at 10 µM; actives 1.9% (n = 65,000); CHO-K1 Gal4-SF-1 LBD luciferase reporter; % increase over DMSO SF-1-specific signal;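 active means activation above the mean activation of all tested compounds plus 3 SD, cut at about 50% in these data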
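material = CHO-K1 cells with Gal4–hSF-1 LBD chimera plus Gal4-driven luciferase | compound = 10 µM single point, 1% DMSO | incubation = 20 h compound exposure at 37 °C after 1 h cell settling | measured by = SteadyLite luciferase luminescence | evaluation = percent activation relative to DMSO median and mock-transfected background | control set = DMSO negative control and −SF1 background wells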
M1 agonist: activates the M1 muscarinic receptor; CHO-M1 cells, Fluo-4 calcium fluorescence, agonist mode; active compounds read high; B-score at 10 µM; actives 3% (n = 64,000);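 active means fluorescence rise, raw or as B-score row- and column-corrected plate score, outside the 99.7% band of its plate's samples, either direction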
RORA act: RORA (human) activation; P35398; CHO-K1 Gal4-RORA LBD luciferase reporter, luminescence; percent increase over mock-subtracted basal signal; activation, % at 10 µM; actives 1.5% (n = 65,000);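 active means activation above the mean of all tested compounds plus 3 SD, cut at about 49% in these data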;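 further: 0% = DMSO-treated RORA cells and 100% = added signal equal to DMSO minus mock-transfected cells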
D1 allo mod: allosteric modulators of human D1 dopamine receptor; HEK293 D1, CRE-luciferase, dopamine EC30 potentiation; actives deviate in either direction; B-score at 10 µM; actives 5.9% (n = 58,000);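 active means luminescence count or its row- and column-corrected plate score outside the 99.7% band of the plate's sample wells, on either side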
M1 antag: M1 muscarinic receptor (rat) antagonism. B-score at 10 µM. CHO-M1 cells, Fluo-4 calcium, ACh EC80 antagonist mode; active compounds read low. actives 3.4% (n = 64,000);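 active means calcium fluorescence response, raw or row-and-column corrected B-score, differing from the plate sample mean either way at a set confidence level, mostly lower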
HePTP inhibitor: blocks human HePTP tyrosine phosphatase | recombinant HePTP phosphatase activity, OD absorbance | actives 0.64% (n = 110,000) | inhibition, % at 20 µM | AID 521 | P35236; in the data active means inhibition above about 50%;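 further: plate controls were vehicle for no effect and reference inhibitor for full effect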
Target sequence (P35236 whole entry, looked up): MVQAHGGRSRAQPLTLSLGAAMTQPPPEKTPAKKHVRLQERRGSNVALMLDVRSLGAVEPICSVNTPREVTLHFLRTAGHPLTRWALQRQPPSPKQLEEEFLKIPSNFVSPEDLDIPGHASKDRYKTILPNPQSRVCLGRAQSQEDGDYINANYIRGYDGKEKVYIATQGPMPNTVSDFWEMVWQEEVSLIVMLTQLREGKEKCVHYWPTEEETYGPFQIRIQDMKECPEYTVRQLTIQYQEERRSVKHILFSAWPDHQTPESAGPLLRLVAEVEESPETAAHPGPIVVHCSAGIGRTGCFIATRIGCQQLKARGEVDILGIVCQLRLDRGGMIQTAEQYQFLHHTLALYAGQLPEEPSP
D1 mod confirm: D1 receptor (human) allosteric modulation, confirmed; shares compounds with D1 allo mod; HEK293 D1 CRE-luciferase, dopamine EC30 potentiation; active compounds read high; luminescence at 10 µM; actives 88% (n = 2,200);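 active means luminescence in either of two replicates above the same-plate mean plus 3 SD of the low-dose dopamine control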
D1 no dopamine: D1 (human) signaling in absence of dopamine | AID 646 | shares compounds with D1 allo mod | HEK293 D1 CRE-luciferase, luminescence, no dopamine; active compounds read high | actives 0.8% (n = 1,900) | luminescence at 10 µM; in the data active means luminescence above about 3900
Isoprot counter: isoproterenol response counter-screen activity for D1 modulators; calls only at 10 µM; HEK293 D1 CRE-luciferase, isoproterenol EC30 counter-screen; AID 647; actives 63% (n = 2,200); shares compounds with D1 allo mod;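 active means luminescence in either replicate above plate mean of wells with a partly effective reference agonist dose plus 3 SD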;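 further: isoproterenol raises cAMP through native beta-adrenoceptor Gs so signal bypasses D1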
* = called active by the depositor; i = inactive; / = not tested or not shown; + = active, no number.

SMILES	SF-1 act	M1 agonist	RORA act	D1 allo mod	M1 antag	HePTP inhibitor	D1 mod confirm	D1 no dopamine	Isoprot counter
O=C(Nc1ccc(Cl)cc1)C(=O)NC1CCCC1	/	/	/	/	/	-6.0	/	/	/
CCOc1cc(/C=c2/sc3nc4ccccc4n3c2=O)cc(I)c1OCC	/	/	/	/	/	-2.8	/	/	/
CCSc1nnc(Cn2c(=O)sc3ccccc32)n1-c1ccccc1C	-11.9	-0.11	-7.8	/	0.128	10.0	/	/	/
Nc1nonc1-n1nnc(C(=O)c2ccccc2)c1-c1ccccc1	9.1	0.785	7.8	4.29*	-1.66	-11.0	9084*	1920	i
CCC(=O)N1CCc2cc(S(=O)(=O)N3CCN(c4ccccn4)CC3)ccc21	-10.2	-0.405	8.6	2.66*	-0.65	8.3	13196*	1512	+
O=C(CSc1nnc2c3c4c(sc3ncn12)CCCC4)NCc1ccco1	-14.4	-0.143	-4.9	0.78	0.301	9.8	/	/	/
CSc1nc(NCC(C)C)nc(N2CCOCC2)n1	-2.4	-0.00301	3.8	8.76*	0.0736	0.1	26752*	1652	+
CCOC(=O)c1c(NC(=O)OC)sc(C(=O)N(CC)CC)c1C	4.2	0.0793	-8.7	4.18*	0.432	3.0	8956*	1472	+
CCC(c1nnnn1Cc1ccc2c(c1)OCO2)N1CCN(c2ccccc2)CC1 (stereo not drawn)	-15.2	-0.0639	-1.7	-0.703	-0.362	5.4	/	/	/
O=C(NC(NC(=S)Nc1ccccc1[N+](=O)[O-])C(Cl)(Cl)Cl)c1ccco1 (stereo not drawn)	/	/	/	/	/	2.8	/	/	/
Clc1ccccc1-c1nn2c(-c3ccncc3)nnc2s1	8.4	/	-30.4	4.87*	/	2.8	7940*	1776	i
O=C(c1ccc(N2CCN(C(=O)c3ccccc3F)CC2)cc1)c1cccc(F)c1	/	/	/	/	/	3.0	/	/	/
Cn1c(N2CCC(C(N)=O)CC2)nc2c1c(=O)n(Cc1ccc(Cl)cc1)c(=O)n2C	-8.5	0.0113	-2.9	-0.922	0.552	11.3	/	/	/
N#CC1=C(N)C(C#N)(C#N)C(c2ccc[nH]2)C2CCCC=C12 (stereo not drawn)	1.8	1.82	17.8	2.81*	-0.0654	1.8	4776	1816	i
CCSc1nc2sc3c(c2c(=O)n1-c1ccc(OC)cc1)CCC3	/	/	/	/	/	5.0	/	/	/
O=C(c1ccco1)N1CCN(CC(=O)N2CCCc3c2c(=O)oc2ccc(O)cc32)CC1	-23.2	0.992	-1.6	0.479	0.206	8.0	/	/	/
CC1CCN(C(=O)CSc2nnc(-c3ccco3)o2)CC1	14.7	0.281	6.8	0.291	0.588	9.9	/	/	/
COC(=O)c1ccc(Cl)c(NC(C)=O)c1	6.3	0.16	0.0	-0.362	0.341	-3.2	/	/	/
COc1ccccc1CNC(=O)COC(=O)c1ccc(NC(N)=O)cc1	-3.9	-1.32	2.9	-0.696	-0.765	-5.9	/	/	/
COc1ccc(C(c2nnnn2Cc2cccs2)N2CCN(c3ccccc3F)CC2)cc1OC (stereo not drawn)	-3.3	-0.0308	6.2	3.07*	-0.167	-4.1	6372	1596	i
N#Cc1nc(N2CCCCC2)nc(N2CCOCC2)n1	-3.0	-0.138	21.3	7.48*	-1.36	-11.1	9460*	/	+
c1ccc(-c2csc3ncn4cnnc4c23)cc1	2.2	-0.452	-2.9	17.8*	0.957	-4.3	18512*	1700	+
Cc1ccc(Nc2cc(-n3nc(C)cc3C)ncn2)cc1	-5.2	0.348	-3.2	-0.957	-0.118	-7.3	/	/	/
CCOC(=O)C1CCN(c2ncnc3c2oc2ccccc23)CC1	-10.8	2.67	4.9	-0.0361	0.0962	3.5	/	/	/
N#Cc1nc(-c2ccco2)oc1N1CCCC1	18.9	-1.04	-1.4	3.97*	0.394	0.2	11548*	/	+
SMILES	SF-1 act	M1 agonist	RORA act	D1 allo mod	M1 antag	HePTP inhibitor	D1 mod confirm	D1 no dopamine	Isoprot counter
CC(=O)c1cc2c(cc1NC(=O)c1ccc(-n3nc(C)cc3C)cc1)OCO2	-9.3	-0.398	6.2	-0.358	-0.898	10.3	/	/	/
Cc1ccc(-c2noc(CCC(=O)Nc3ccc4c(c3)OCO4)n2)cc1	-18.0	-0.8	-11.4	0.00499	0.853	7.6	/	/	/
Fc1ccc(-c2cc(C(F)(F)F)nc(NCC3CCCO3)n2)cc1 (stereo not drawn)	-15.1	0.584	-1.6	5.52*	-0.087	1.1	8052*	/	i
CCOC(=O)C1CCCN(C(=O)c2cn(C)c3ccc(S(=O)(=O)N4CCCC4)cc3c2=O)C1 (stereo not drawn)	-3.9	/	12.2	-0.248	/	4.2	/	/	/
COc1ccc(Nc2cc(C)nc(N3CCOCC3)n2)cc1	10.4	-0.29	-0.6	3.55*	-0.499	10.4	8656*	1964	+
COc1ccc(NC(=O)C2CCCN2c2ccc(OC)c(OC)c2)cc1OC (stereo not drawn)	-2.4	0.0421	-8.4	6.04*	0.299	-0.3	15612*	1544	+
Cc1ccc(Oc2ccccc2)c(NC=O)c1	4.4	1.32	7.5	4.95*	-0.0033	5.5	12104*	1524	i
COc1cccc(C(=O)OCCN2C(=O)c3ccccc3C2=O)c1OC	14.6	-0.818	12.5	3.14*	0.592	-4.4	5788*	1588	+
O=C(CSc1nnnn1Cc1ccccc1)c1ccccc1	-4.0	0.453	-16.1	4.03*	0.956	-8.3	5880*	1460	i
COc1ccccc1C(=O)Nc1c2c(nn1-c1cccc(C)c1C)CS(=O)(=O)C2	-5.0	-0.256	-19.8	6.61*	-0.0432	9.0	14916*	1716	+
CCOc1cc(C2C(C#N)=C(N)Oc3n[nH]c(-c4ccccc4)c32)ccc1O (stereo not drawn)	17.1	1.24	-14.4	3.81*	-0.0522	7.1	5848*	1448	i
COC(=O)c1ccccc1NC(=O)COc1ccc(C)cc1C	/	/	/	/	/	-9.8	/	/	/
N#Cc1sc2nc3c(c(-c4ccco4)c2c1N)CCCC3	-14.1	-0.785	-12.1	9.56*	0.202	5.6	12060*	1392	+
CCSC1=C(C#N)C(c2cccs2)C(C(=O)OC)=C(C)N1 (stereo not drawn)	4.1	-0.784	-1.3	-1.31	-0.25	2.3	/	/	/
O=C(N/N=C/c1c(O)ccc2ccccc12)c1cc(C23CC4CC(CC(C4)C2)C3)[nH]n1	/	/	/	/	/	-12.8	/	/	/
O=C(CSc1ncccc1-c1nc2ccccc2[nH]1)NCc1ccco1	-6.6	-0.814	-1.8	-1.97	0.325	-0.1	/	/	/
CC1(C)CC(=O)C=C(NNC(=O)c2ccc(O)cc2)C1	/	/	/	/	/	-7.2	/	/	/
O=C(Cn1cc2c(n1)CCCCC2)NCCCN1CCOCC1	-5.3	-0.141	-1.3	2.6*	-0.528	-1.7	5840	1452	i
CCOc1ccc(C(=O)Nc2ccc(N3CCCC3)cc2)cc1	20.5	-0.188	15.4	-0.0603	-0.312	0.9	/	/	/

Assay outcomes: PubChem BioAssay, several laboratories
